# Screening data from PubChem BioAssay.
# In the library only some 4.5% were active in any assay of this set; here they are far more common.
# TAAR1 agonist: human TAAR1 agonists, primary screen, Fluo-8 calcium fluorescence, CHO RD-HGA16 cells | AID 624467, 2012 | 360,000 compounds, 0.99% hits | activation, % at 3 µM | vehicle wells 0%, saturating PEA agonist 100% | Trace amine-associated receptor 1 (Homo sapiens), Q96RJ0;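 active = activation above the mean activation of all test compounds in the run plus 3 SD, cut at about 38% in these data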
# Target sequence (Q96RJ0 whole entry, looked up): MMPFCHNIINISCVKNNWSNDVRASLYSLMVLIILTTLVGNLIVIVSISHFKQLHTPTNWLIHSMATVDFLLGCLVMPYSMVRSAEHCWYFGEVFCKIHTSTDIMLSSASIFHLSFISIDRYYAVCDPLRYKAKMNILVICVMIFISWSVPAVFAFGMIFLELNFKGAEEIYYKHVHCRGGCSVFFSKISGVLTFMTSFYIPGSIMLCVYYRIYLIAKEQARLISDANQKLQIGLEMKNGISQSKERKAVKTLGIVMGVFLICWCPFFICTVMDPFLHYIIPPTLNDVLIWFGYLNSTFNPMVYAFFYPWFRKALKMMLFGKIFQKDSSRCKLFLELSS
#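 System: CHO-derived RD-HGA16 cells with stable Gα16 and human TAAR1 / Times: 17-24 h plating, Fluo-8 75 min 37 °C, 30 min RT / Technique: calcium-sensitive Fluo-8 signal, excitation 470-495, emission 515-575 nm / Measure: % activation relative to PEA EC100 response / Benchmarks: DMSO and PEA EC100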
# OX1R antag-1: antagonists of human orexin 1 receptor (OX1R) | Orexin/Hypocretin receptor type 1 (Homo sapiens), O43613 | OX1R-expressing cells, FRET antagonist read-out | inhibition, % at 6.6 µM | 330,000 compounds, 1.8% hits | AID 485270, 2010; in the data active = inhibition mostly above about 38%, no sharp cut-off; inactive = mostly below about 40%;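 also: 0% = agonist challenge alone and 100% = reference antagonist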
# GPR7 antag: GPR7 receptor antagonists, primary screen, cell-based, fluorescence, single concentration | Neuropeptides B/W receptor type 1 (Homo sapiens), P48145 | GPR7-expressing cells, fluorescence antagonist assay | inhibition, % at 4.4 µM | 290,000 compounds, 1.1% hits | AID 1861, 2009; in the data active = inhibition above about 16%, passing the limit was not always enough;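 also: cells stimulated with the agonist NPW; 0% = agonist with vehicle and 100% = vehicle without agonist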
# Target sequence (P48145 whole entry, looked up): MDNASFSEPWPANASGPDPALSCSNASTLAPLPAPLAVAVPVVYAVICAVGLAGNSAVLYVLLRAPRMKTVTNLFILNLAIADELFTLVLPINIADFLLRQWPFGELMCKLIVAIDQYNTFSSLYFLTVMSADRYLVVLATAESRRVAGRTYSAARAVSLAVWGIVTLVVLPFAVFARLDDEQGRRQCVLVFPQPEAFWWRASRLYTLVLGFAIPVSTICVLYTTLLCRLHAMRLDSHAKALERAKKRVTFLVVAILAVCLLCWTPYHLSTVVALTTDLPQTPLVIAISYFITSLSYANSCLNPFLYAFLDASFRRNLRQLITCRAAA
# TAAR1 antagonist: human TAAR1 antagonists, primary screen, Fluo-8 calcium fluorescence, CHO RD-HGA16 cells; Trace amine-associated receptor 1 (Homo sapiens), Q96RJ0; antagonist; inhibition, % at 3 µM; 360,000 compounds, 1.5% hits;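 active = inhibition above a per-plate cutoff, the mean inhibition of test compounds on that plate plus 3 SD, cut at about 49% in these data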;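 also: 0% = DMSO plus EC80 beta-PEA response and 100% = DMSO alone without agonist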
#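 Test system – hTAAR1-expressing CHO RD-HGA16 cells, Gα16-coupled · Also added – β-PEA at EC80 concentration, post-compound challenge · Compound – 3 µM, single point · Incubation – dye loading 75 min at 37 °C, then 30 min room temperature · Measured by – Fluo-8 intracellular calcium dye fluorescence, real-time kinetic reads · Benchmarks – vehicle and agonist controls · Replicates – singlicate, one well per test compound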
# CHO parental Ca: ATP-evoked calcium signal inhibitors, parental CHO, primary screen, counter-screen for OX1R antagonist project, cell-based, fluorescence, Fluo-8 calcium dye. AID 463079, 2010. parental CHO-K1, ATP-induced calcium, Fluo-8 fluorescence. 330,000 compounds, 0.63% hits. inhibition, % at 5.6 µM;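 active = inhibition above that plate's mean sample inhibition plus 3 SD, cut at about 26% in these data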;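 also: 0% = ATP-challenged DMSO wells and 100% = DMSO wells without ATP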
#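 Assay system: untransfected parental CHO cell line. Also added: ATP agonist challenge. Dosing: one dose, 5.6 µM nominal. Measured by: Fluo-8 fluorescence. Read-out: % inhibition. Benchmarks: ATP wells versus no-ATP DMSO wells. Repeats: no replicates.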
# OX1R antag-2: OX1R (HCRTR1) antagonists, primary screen, fluorescence, CHO/OX1R cells, Fluo-8 calcium, orexin A. Orexin/Hypocretin receptor type 1 (Homo sapiens), O43613. Fluo-8 calcium fluorescence. 330,000 compounds, 0.43% hits. inhibition, % at 5 µM;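 active = inhibition above its plate's threshold, mean inhibition of all tested compounds on the plate plus 3 SD, cut at about 37% in these data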;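 also: 0% = orexin A challenge wells and 100% = SB-334867-A antagonist wells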
# * = called active by the depositor; . = no result given.
SMILES,TAAR1 agonist,OX1R antag-1,GPR7 antag,TAAR1 antagonist,CHO parental Ca,OX1R antag-2
O=c1c2ccccc2nc(-c2ccco2)n1Cc1ccccc1,16.4,6.5,-5.0,25.3,-17.8,-17.5
CC(=O)Nc1ccc(S(=O)(=O)N(Cc2cccnc2)Cc2cc3ccccc3[nH]c2=O)cc1,12.2,18.0,-7.0,60.8*,1.5,-0.9
O=C(N1CCCCCC1)N1CCN(S(=O)(=O)c2cccc([N+](=O)[O-])c2)CC1,2.1,52.4*,16.2,-3.9,-12.3,-19.1
Cc1cc(-c2cc(NC(=O)Cc3c(C)[nH]c4ccccc34)ccc2Nc2cccnc2)ccc1F,1.8,.,.,-9.5,.,.
CC(OC(=O)c1cccc(-n2cnnn2)c1)C(=O)Nc1ccc(F)c(F)c1F (configuration not stated),-0.1,.,.,-21.2,.,.
CC(=O)Nc1ccc(NC(=O)C2CCCCN2S(=O)(=O)c2ccc(C(C)(C)C)cc2)cc1 (configuration not stated),10.2,8.6,-16.1,54.9*,-10.0,-7.8
CC1(C(=O)NS(=O)(=O)c2ccc(C#N)cc2)CCN1C(=O)C1(c2ccc(Cl)cc2)CC1 (configuration not stated),-0.5,.,.,-14.0,.,.
CC(=O)Nc1c([N+](=O)[O-])cc(C)c(Cl)c1[N+](=O)[O-],8.7,23.1,-0.2,-12.7,-3.3,-9.8
CCOCCCn1c(SCC(=O)Nc2ccccc2)nc2ccccc2c1=O,6.2,8.9,-13.5,-0.6,-18.9,-31.8
O=C(Nc1ccccc1Cl)c1cc(C2CCCCN2C(=O)c2ccccc2)on1 (configuration not stated),-2.0,.,.,-23.9,.,.
C=C1C[C@@H]2C[C@@H]2CN(S(=O)(=O)c2ccc(C)cc2)[C@@H]1c1ccco1,1.3,.,.,9.4,.,.
COc1ccc(C2/C=C\CN(C(=O)Nc3ccc(C(F)(F)F)cc3)CC(=O)N2Cc2ccc(F)cc2)cc1 (configuration not stated),.,32.6,.,.,60.5*,8.8
CC1(C(=O)NS(=O)(=O)C2CC2)CCCN(C(=O)c2ccc3ccccc3c2)C1 (configuration not stated),0.7,.,.,-18.2,.,.
CN(C)c1nc(N)nc(CSc2ncc(Cl)cc2Cl)n1,0.9,37.8*,-10.4,10.8,-22.9,5.9
COc1ccccc1N=Nc1nc(-c2ccccc2)c(-c2ccccc2)[nH]1,-2.2,65.9*,0.1,23.8,26.2,0.2
CN1/C(=C\C(=O)c2cncc(Br)c2)C(C)(C)c2ccccc21,-0.2,19.0,8.5,0.2,38.6*,37.2
CN(C)S(=O)(=O)c1cccc(CSCc2cccc(S(=O)(=O)N(C)C)c2)c1,5.0,27.1,25.4,32.2,45.6*,6.4
O=CNc1cc(-c2cccc(O)c2)cn2c(-c3ccc(F)cc3)cnc12,7.3,.,.,17.8,.,.
Cc1ccc(Cc2c(-c3cccc(Br)c3)nc3c4ccccc4ccn23)cc1,0.5,.,.,-18.6,.,.
COc1cccc(Nc2cc(C)c3ccccc3n2)c1,-3.0,48.9*,-1.2,-14.5,-28.4,-30.5
COc1cc(Cl)c(NC2=CC(=O)C(=O)c3ccccc32)c(OC)c1,1.3,33.0*,.,0.0,-16.7,-8.6
O=C1c2c(O)ccc(O)c2C(=O)c2c(NCCNCCO)ccc(NCCNCCO)c21,3.6,64.7*,.,2.8,-2.8,-11.6
COc1cc(NC(=O)CSc2ncnc3c2cnn3Cc2ccccc2)cc(OC)c1,4.5,13.5,4.6,0.0,-1.0,2.4
CN(C)CCCNc1cc(O)c2ncccc2c1,6.0,45.0*,.,8.8,-11.3,-0.5
Clc1ccc(CNC2CCN(Cc3ccccc3)CC2)cc1,0.8,11.3,20.1,-2.4,-4.3,-26.9
SMILES,TAAR1 agonist,OX1R antag-1,GPR7 antag,TAAR1 antagonist,CHO parental Ca,OX1R antag-2
O=C(c1cc(Cl)nc2ccccc12)N1CCN(S(=O)(=O)c2cccc(F)c2)CC1,2.6,13.7,.,3.0,-10.8,-49.5
CCN(CC)CCNC(=O)c1ccc(NC(=O)c2ccc(S(=O)(=O)N(C)c3ccccc3OC)cc2)cc1,1.7,.,.,-3.5,.,.
CCc1ccccc1Oc1nc(NCc2ccccc2)nc2ccsc12,4.3,.,.,2.1,.,.
COc1ccc(Cn2c(SCc3cc(C)ccc3C)nc3cc(OC)c(OC)cc3c2=N)cc1,32.3,10.2,-7.3,-25.1,5.7,-10.4
C[C@@H]1CN([C@@H](C)CO)C(=O)CCCn2cc(nn2)CO[C@H]1CN(C)C(=O)Nc1cccc(F)c1,0.2,.,.,3.3,.,.
CCCCc1c(-c2ccccc2OC)ncn1C1CCCCC1,1.2,.,.,-25.8,.,.
Nc1cc(=O)[nH]c(SCC(=O)NCCC2=CCCCC2)n1,13.6,13.9,.,-2.0,-10.4,-11.1
COc1ccc(OC)c2[nH]c(=O)c(CCNC(=O)c3cc4ccccc4o3)cc12,2.7,13.0,-3.6,25.2,-22.4,-51.2
O=C(CCN1C(=O)/C(=C/c2cccs2)SC1=S)Nc1ccc(O)cc1,4.2,23.3,5.9,14.7,0.8,-9.2
CC[C@@H](NC(=O)[C@H](Cc1ccccc1)NC(=O)CC[C@H]1O[C@@H](n2ccc(=O)[nH]c2=O)[C@H](O)[C@@H]1O)c1ccccc1,0.8,.,.,-17.9,.,.
C#CCn1c(S(=O)(=O)Cc2ccc(F)cc2)nc(-c2ccccc2)c1-c1ccccc1,2.1,40.1*,-8.5,4.0,-18.9,-19.8
CSCCNC(=O)C1(C)CCN1C(=O)CCc1ccccc1 (configuration not stated),5.5,.,.,-27.6,.,.
CCCN(CC(=O)Nc1ccccc1OC)C(=O)Cc1ccc2c(c1)CCC2,.,48.4*,.,.,-28.0,0.0
O=C(Nc1ccc(Cl)cc1)C1CCCCN1S(=O)(=O)c1ccccc1 (configuration not stated),3.1,27.7*,.,-4.2,6.2,20.1
CSc1ccc(C2c3[nH]c4ccccc4c3CCN2C(=O)c2ccnn2C)cc1 (configuration not stated),13.6,18.7,16.6,48.6*,-0.8,-23.7
COc1cccc2ccc(CC(O)(c3ccccc3)c3ccccc3)nc12,1.3,.,.,-20.9,.,.
CC(=O)c1ccc(OCc2ccc(C(=O)c3ccccc3)cc2)cc1,7.0,42.6,13.8,32.4,49.2*,22.3
COc1cc(-c2nnc(COC(=O)CSc3cc(C)c4ccccc4n3)o2)cc(OC)c1OC,1.9,70.2*,-5.0,-4.7,-17.8,9.5
Cc1nc2ccc(NS(=O)(=O)c3cccc([N+](=O)[O-])c3)cc2s1,3.8,20.0,.,19.4,30.0*,28.5
CCC1CCCCN1S(=O)(=O)c1ccc(NC(=O)c2ccncc2)cc1 (configuration not stated),11.9,26.6,19.0,18.1,41.5*,20.1
